Assay results pooled from the literature.
Protocols differ between the studies behind these lines.
Target: Protein kinase C eta type (PRKCH, Homo sapiens, UniProt P24723)

With `Cc1cnc(Nc2ccc(C(=O)N3CCC(N4CCCC4)CC3)cc2)nc1-c1cc2ccccc2s1` the remaining binding was 15% (binding, competition with immobilised ligand; 1 µM).
The remaining binding of `Cn1nc(C(=O)NCc2ccc(C(=O)O)cc2)cc1-c1ccc2[nH]ccc2c1` is reported as 84% (cell-free assay, competition with immobilised ligand; 0.1 µM).
`C[C@H]1CCN(c2nccc(-c3cnn4ncccc34)n2)C1` has a remaining binding of 93% (binding; 1 µM).
`C[C@@H]1CN(c2cc(-c3n[nH]c4ccc(OC5(C)CC5)cc34)ncn2)C[C@H](C)O1` gave a remaining binding of 92% (cell-free assay, competition with immobilised ligand; 0.1 µM).
`O=C(NCC1CCOCC1)c1n[nH]cc1NC(=O)c1c(F)cccc1F` gave a remaining binding of 92% (binding, competition with immobilised ligand; 1 µM).
The remaining binding of `CCS(=O)(=O)c1cc2cc(C[C@@](O)(CC(C)(C)c3ccc(F)cc3C(N)=O)C(F)(F)F)[nH]c2cn1` is reported as 100% (cell-free assay, competition with immobilised ligand; 1 µM).
`O=C(c1ccc(Nc2ncc(Cl)c(-c3cc4ccccc4s3)n2)cc1)N1CCC(N2CCCC2)CC1` has a remaining binding of 12% (binding, competition with immobilised ligand; 1 µM).
For `CN(C)CC#Cc1ccc(OCCCc2sc(N3CCc4cccc(C(=O)Nc5nc6ccccc6s5)c4C3)nc2C(=O)O)c(F)c1`, the remaining binding was 74% (cell-free assay, competition with immobilised ligand; 1 µM).
With `COc1cnc(Nc2cccc(S(N)(=O)=O)c2)nc1N1CCN(c2ccccc2)C(=O)C1` the remaining binding was 95% (binding, competition with immobilised ligand; 1 µM).
With `FC(F)(F)Oc1cccc(-c2cnc3ccc(-c4ccncc4)nn23)c1` the remaining binding was 91% (cell-free assay, competition with immobilised ligand; 5 µM).
With `CNC(=O)[C@@H]1CC[C@@H](n2c(-c3ccc4cnccc4c3)nc3ccc(C(=O)NCc4cccc(C(N)=O)c4)cc32)C1` the remaining binding was 100% (binding, competition with immobilised ligand; 1 µM).
With `O=C(c1ccc(Nc2nccc(-c3cc4ccccc4s3)n2)cc1)N1CCC(N2CCCC2)CC1` the remaining binding was 74% (binding, competition with immobilised ligand; 1 µM).
With `CN(c1nccc(-c2cnn3ncccc23)n1)C1CC1` the remaining binding was 100% (binding; 1 µM).
The remaining binding of `COc1cc(-c2cn(C3CCc4c(F)cccc4N(CC(F)(F)F)C3=O)nn2)ccc1-n1cnc(C)c1` (stereo not shown) is reported as 100% (cell-free assay, competition with immobilised ligand; 1 µM).
With `N[C@@H]1CCN(c2nccc(-c3cnn4ncccc34)n2)C1` the remaining binding was 100% (binding; 1 µM).
With `CN(C)c1ncnc(-c2ccc3nc(Nc4cc(CN5CCN(C(=O)CC(F)(F)F)CC5)ccn4)[nH]c3c2)c1Cl` the remaining binding was 100% (cell-free assay, competition with immobilised ligand; 1 µM).
`CN(C)c1ncc(F)c(-c2cnn3ncccc23)n1` gave a remaining binding of 100% (binding; 1 µM).
The remaining binding of `COc1ccc2c(c1)O[C@@H](c1ccc(OC)c(OC)c1)C[C@H]2NC(=O)C1(c2ccc3c(c2)OC(F)(F)O3)CC1` is reported as 96% (cell-free assay, competition with immobilised ligand; 1 µM).
`CN(C)c1nccc(-c2cnn3ncccc23)n1` has a remaining binding of 100% (binding; 1 µM).
`c1cncc(-c2cccc(Nc3nccc(NC4CCCCC4)n3)c2)c1` has a remaining binding of 73% (binding, competition with immobilised ligand; 10 µM).
For `COc1ccnn2ncc(-c3ccnc(N(C)C)n3)c12`, the remaining binding was 92% (binding; 1 µM).
`C=CC(=O)N1CCC(C(=O)NCC(=O)N2CCN(c3nc(-c4cnc(N)nc4C(F)F)nc(N4CCOCC4)n3)CC2)CC1` gave a remaining binding of 100% (binding, competition with immobilised ligand; 1 µM).
